TDP2 inh = TDP2 (human) inhibition, absorbance primary screen; AID 720702; recombinant TDP2, T5PNP hydrolysis, p-nitrophenol absorbance 415 nm; inhibition, % at 12.8 µM; 0.34% of 370,000 active; O95551;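 active = inhibition above the mean of all tested compounds plus 3 SD, set per campaign, cut at about 25% in these data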;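 note: 0% = DMSO with enzyme and 100% = buffer with substrate but no TDP2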
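Test system: Human TDP2 enzyme | Reagent: 5 mM T5PNP | Compound dosing: 12.8 µM single point, 1% DMSO | Incubation: Enzyme reaction with compound for 2 h at 37 °C | Technique: p-Nitrophenol epi absorbance | Read-out: % inhibition relative to enzyme-containing and enzyme-free wells | Benchmarks: High control without enzyme, low control DMSO plus TDP2 | Replicates: Singlicate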
NSD2 inh = blocks human histone methyltransferase NSD2 | O96028 | NSD2 peptide methylation, AlphaScreen, 120 min | inhibition, % at 12.5 µM | 0.54% of 310,000 active | AID 743445; in the data active = inhibition above about 50%
CASP6 VEID inh = blocks human caspase-6 cleavage activity | purified caspase-6, Z-VEID-R110 cleavage fluorescence | P55212 | inhibition, % at 12.5 µM | 0.53% of 350,000 active;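 active = mean inhibition across replicates at least about 35%, with every replicate also reaching that limit, limit read from the data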;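 note: 0% = median of neutral control wells and 100% = no fluorescence left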
LEDGF integ inh = blocks HIV-1 LEDGF/p75-dependent DNA integration; TR-FRET IN-LEDGF/p75 DNA integration, Eu/Cy5; inhibition, % at 3.7 µM; 0.64% of 370,000 active; AID 743269;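 active = inhibition above the screen-wide mean plus 3 SD, cut at about 13% in these data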;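 note: signal is the Cy5 over europium emission ratio at 671 and 618 nm; 0% = plate median of compound wells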
UHRF1 binding = UHRF1 methyl-DNA binding inhibition; Q96T88; UHRF1 binding to methylated oligo, TR-FRET; inhibition, % at 4.4 µM; 0.75% of 370,000 active; in the data active = inhibition above about 21%;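 note: UHRF1 SRA domain binding a hemimethylated CpG hairpin DNA probe; 0% = median of test compound wells and 100% = reference inhibitor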
MBD2 inh = MBD2-methylated oligo binding inhibition; TR-FRET, MBD2 binding to methylated oligonucleotide; Q9UBB5; 0.31% of 370,000 active; inhibition, % at 4.4 µM; in the data active = inhibition above about 13%
Target sequence (Q9UBB5 whole entry, looked up): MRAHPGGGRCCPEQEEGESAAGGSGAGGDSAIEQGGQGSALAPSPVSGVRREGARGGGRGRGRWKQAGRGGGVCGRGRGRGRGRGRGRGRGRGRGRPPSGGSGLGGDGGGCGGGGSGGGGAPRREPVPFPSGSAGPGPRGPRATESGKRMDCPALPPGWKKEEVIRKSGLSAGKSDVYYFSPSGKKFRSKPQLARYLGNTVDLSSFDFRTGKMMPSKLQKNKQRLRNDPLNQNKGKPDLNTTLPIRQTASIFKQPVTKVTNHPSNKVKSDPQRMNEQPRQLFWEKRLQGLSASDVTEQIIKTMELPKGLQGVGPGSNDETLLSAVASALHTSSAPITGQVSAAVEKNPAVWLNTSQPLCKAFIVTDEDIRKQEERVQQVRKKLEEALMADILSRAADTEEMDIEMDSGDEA
IN multimer act = counter-screen for LEDGF/p75 integration inhibitors: HIV-1 integrase multimerization activators; shares compounds with LEDGF integ inh; TR-FRET HIV-1 integrase multimerization, biochemical; activation, % at 7.7 µM; 17% of 2,000 active; AID 1053131; in the data active = activation above about 8.9%
TR-FRET interf = optically interferes with TR-FRET readout in LEDGF counter-screen; AID 1053135; shares compounds with LEDGF integ inh; 2,000 tested, under 10 active; inhibition, % at 7.7 µM; TR-FRET optical interference counterscreen, HIV-1 IN multimerization;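 active = inhibition above the mean over all tested compounds plus 3 SD, which no compound reached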;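 note: 0% = integrase with antibodies and DMSO and 100% = antibodies without integrase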
IN-LEDGF confirm = LEDGF/p75-dependent HIV-1 integration inhibition, confirmation | shares compounds with LEDGF integ inh | TR-FRET LEDGF/p75-dependent HIV-1 integration, biochemical | inhibition, % at 3.7 µM | 36% of 2,000 active | AID 1053136; in the data active = inhibition above about 14%
Starred values were filed as active, the others as inactive. In the library only some 1.8% were active in any assay of this set; here they are far more common.

How did COc1ccc(CC(Cc2ccc(OC)c(OC)c2)NC=O)cc1OC do in these assays?
TDP2 inh: -4; NSD2 inh: -1; LEDGF integ inh: 16*; UHRF1 binding: -1; MBD2 inh: 0; IN multimer act: -2; TR-FRET interf: 11; IN-LEDGF confirm: -4

How did COc1cc(OC)c2c(c1O)OC(c1ccccc1)CC2=O (stereo not drawn) do in these assays?
TDP2 inh: -1; CASP6 VEID inh: 40*; LEDGF integ inh: 28*; UHRF1 binding: -1; MBD2 inh: 6; IN multimer act: 35*; TR-FRET interf: -126; IN-LEDGF confirm: 32*

Results for O/N=C/c1cc(Br)ccc1OCc1ccccc1F ?
TDP2 inh: -8; NSD2 inh: 0; LEDGF integ inh: 1; UHRF1 binding: 10; MBD2 inh: 0

How did N#Cc1nc(-c2ccc(F)cc2)oc1NCc1ccccc1 do in these assays?
TDP2 inh: -1; CASP6 VEID inh: -3; LEDGF integ inh: 15*; UHRF1 binding: 0; MBD2 inh: 7; IN multimer act: -2; TR-FRET interf: 8; IN-LEDGF confirm: -2

How did CCOc1ccc(S(=O)(=O)NCCC(=O)NCCc2ccc(OCC)c(OCC)c2)cc1 do in these assays?
TDP2 inh: -6; NSD2 inh: -2; CASP6 VEID inh: 1; LEDGF integ inh: -1; UHRF1 binding: 0; MBD2 inh: -1

How did CS(=O)(=O)N1CC(=O)N2[C@H](C1)[C@H](c1ccc(C#Cc3cccc(F)c3)cc1)[C@@H]2CO do in these assays?
CASP6 VEID inh: -1

What do the screens show for `Cc1cc(=O)oc2cc3c(cc12)OCCO3`?
TDP2 inh: 2; NSD2 inh: 2; LEDGF integ inh: 29*; UHRF1 binding: -1; MBD2 inh: 1; IN multimer act: -4; TR-FRET interf: 13; IN-LEDGF confirm: 0

What do the screens show for `C/C(=C\C(=O)c1ccc(F)cc1)Nc1ccc(N2CCOCC2)cc1`?
TDP2 inh: 21; NSD2 inh: 2; LEDGF integ inh: 23*; UHRF1 binding: 1; MBD2 inh: -3; IN multimer act: 2; TR-FRET interf: -9; IN-LEDGF confirm: -4

How did C[C@@H]1CCCCO[C@H](CN(C)C(=O)Nc2ccc3c(c2)OCO3)[C@H](C)CN([C@H](C)CO)C(=O)c2cc(NC(=O)CCC(F)(F)F)ccc2O1 do in these assays?
CASP6 VEID inh: 2

Results for O=C(/C=C/c1ccco1)Oc1cccc2cccnc12 ?
TDP2 inh: -10; NSD2 inh: -1; CASP6 VEID inh: 13; LEDGF integ inh: 14*; UHRF1 binding: 3; MBD2 inh: -6; IN multimer act: 0; TR-FRET interf: 0; IN-LEDGF confirm: -12

What do the screens show for `O=C(Nc1ccccc1N1CCCCC1)c1ccc(OC(F)F)cc1`?
TDP2 inh: 5; NSD2 inh: 7; CASP6 VEID inh: -1; LEDGF integ inh: 36*; UHRF1 binding: 2; MBD2 inh: -2; IN multimer act: 1; TR-FRET interf: -4; IN-LEDGF confirm: 4

What do the screens show for `COc1ccc(CCNC(=O)Cn2c(=O)oc3cc(Cl)ccc32)cc1OC`?
TDP2 inh: 4; NSD2 inh: -3; CASP6 VEID inh: 2; LEDGF integ inh: 34*; UHRF1 binding: -2; MBD2 inh: 1; IN multimer act: 0; TR-FRET interf: 1; IN-LEDGF confirm: -1
